The source made the active and inactive calls. No cut-off for these calls is given here.
Legend:
[1] = system: Human immunodeficiency virus 1; assay: Ability to protect CD4+ ATH8 cells from cytopathogenic effects of HIV-1; Inactive; format: functional, organism-based; conditions: ATH-8
[2] = system: Human immunodeficiency virus 1; assay: Ability to protect CD4+ ATH8 cells from cytopathogenic effects of HIV-1; No effect; format: functional, organism-based; conditions: ATH-8
[3] = system: H9; assay: Percentage of gag protein expression using H9 cells at 200 uM on 7th day; format: functional, Homo sapiens
Summary of the method: (§1)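 H9 cells (105) were infected with HIV-1 (500 virus particles per cell) and cultured without or with drug at the stated concentration. On days 7, 10 and 12, the percentage of cells expressing HIV-1 p24 gag protein was scored by indirect immunofluorescence with murine monoclonal antibody M26.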

[4] = system: H9; assay: Percentage of gag protein expression using H9 cells at 5 uM on 10th day; format: functional, Homo sapiens; summary of the method: as §1
[5] = system: H9; assay: Percentage of gag protein expression using H9 cells at 5 uM on 12th day; format: functional, Homo sapiens; summary of the method: as §1
[6] = system: H9; assay: Percentage of gag protein expression using H9 cells at 5 uM on 7th day; format: functional, Homo sapiens; summary of the method: as §1
[7] = system: H9; assay: Percentage of gag protein expression using H9 cells at 50 uM on 10th day; format: functional, Homo sapiens; summary of the method: as §1
[8] = system: H9; assay: Percentage of gag protein expression using H9 cells at 50 uM on 12th day; format: functional, Homo sapiens; summary of the method: as §1
[9] = system: H9; assay: Percentage of gag protein expression using H9 cells at 20 uM on 7th day; format: functional, Homo sapiens; summary of the method: as §1
[10] = system: H9; assay: Percentage of gag protein expression using H9 cells at 200 uM on 10th day; format: functional, Homo sapiens; summary of the method: as §1
[11] = system: H9; assay: Percentage of gag protein expression using H9 cells at 200 uM on 12th day; format: functional, Homo sapiens; summary of the method: as §1
[12] = system: H9; assay: Percentage of gag protein expression using H9 cells at 50 uM on 7th day; format: functional, Homo sapiens; summary of the method: as §1
[13] = system: H9; assay: Percentage of gag protein expression using H9 cells at 0 uM on 7th day; format: functional, Homo sapiens; summary of the method: as §1
[14] = system: H9; assay: Percentage of gag protein expression using H9 cells at 100 uM on 10th day; format: functional, Homo sapiens; summary of the method: as §1
[15] = system: H9; assay: Percentage of gag protein expression using H9 cells at 100 uM on 12th day; format: functional, Homo sapiens; summary of the method: as §1
[16] = system: H9; assay: Percentage of gag protein expression using H9 cells at 100 uM on 7th day; format: functional, Homo sapiens; summary of the method: as §1
[17] = system: H9; assay: Percentage of gag protein expression using H9 cells at 20 uM on 10th day; format: functional, Homo sapiens; summary of the method: as §1
[18] = system: H9; assay: Percentage of gag protein expression using H9 cells at 20 uM on 12th day; format: functional, Homo sapiens; summary of the method: as §1
[19] = system: H9 (Homo sapiens); assay: Percentage of gag protein expression using H9 cells at 0 uM on 10th day
[20] = system: H9 (Homo sapiens); assay: Percentage of gag protein expression using H9 cells at 0 uM on 12th day
[21] = system: Human immunodeficiency virus 1; assay: Ability to protect CD4+ ATH8 cells from cytopathogenic effect of HIV-1; Active; format: functional, organism-based; conditions: ATH-8

Compound	Expression [3] [%]	Expression [4] [%]	Expression [5] [%]	Expression [6] [%]	Expression [7] [%]	Expression [8] [%]	Expression [9] [%]	Expression [10] [%]	Expression [11] [%]	Expression [12] [%]	Expression [13] [%]	Expression [14] [%]	Expression [15] [%]	Expression [16] [%]	Expression [17] [%]	Expression [18] [%]	Expression [19] [%]	Expression [20] [%]	Activity [21]	other results
Nc1ncnc2c1ncn2[C@@H]1O[C@H](CO)C[C@H]1F	–	–	–	–	–	–	–	–	–	–	–	–	–	–	–	–	–	–	–	Activity [1]: inactive
Nc1ncnc2c1ncn2[C@H]1CC[C@@H](CO)O1	0	48	86	48	0	2	1	0	0	0	79	0	0	0	0	8	70	84	–	Activity [2]: inactive
OCC1CC(F)C(n2cnc3c(O)ncnc32)O1 (stereo unspecified)	7	82	61	54	24	57	58	10	60	23	76	12	53	34	52	61	71	74	Active	–
Nc1ncnc2c1ncn2[C@@H]1O[C@H](CO)C[C@@H]1F [LODENOSINE]	0	73	66	58	20	19	61	0	0	18	79	34	50	10	37	53	71	79	–	–
O=c1[nH]cnc2c1ncn2[C@H]1CC[C@@H](CO)O1 [DIDANOSINE]	0	53	74	73	0	3	9	0	0	0	76	0	0	0	30	48	73	83	Active	–
